Columns and labels:
Type in all cases: functional
Felis catus [1] = species on record: Felis catus; test: acetylcholine antagonist effect of compound on cat blood pressure at concentration 5.7*10e-7 in 29 min
Outline: (§1)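 Adult cats under ip α-chloralose (80 mg/kg) plus pentobarbitone (6 mg/kg), bilaterally vagotomized and artificially respired. Carotid blood pressure was recorded. An iv acetylcholine dose giving 70–80% of maximal vasodepressor response was used. After iv test drug, acetylcholine responses were checked at 1 min and then every 2–3 min and expressed as % of control. Doses were given in mol/kg, escalating after recovery.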

Felis catus [2] = species on record: Felis catus; test: acetylcholine antagonist effect of compound on cat blood pressure at concentration 5.7*10e-8 in 5 min
Outline: (§2)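 Adult cats anesthetized ip with α-chloralose (80 mg/kg) plus sodium pentobarbitone (6 mg/kg), bilaterally vagotomized, artificially respired. Carotid arterial pressure recorded. Drugs given iv via brachial vein. Acetylcholine dose giving 70-80% of maximal vasodepressor response used throughout. Test drug injected, acetylcholine response checked 1 min later, then every ~2-3 min. Value is % of control vasodepressor response to acetylcholine.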

Felis catus [3] = species on record: Felis catus; test: acetylcholine antagonist effect of compound on cat blood pressure at concentration 5.7*10e-7 in 1 min; outline: as §1
Felis catus [4] = species on record: Felis catus; test: acetylcholine antagonist effect of compound on cat blood pressure at concentration 5.7*10e-8 in 3 min; outline: as §1
Felis catus [5] = species on record: Felis catus; test: acetylcholine antagonist effect of compound on cat blood pressure at concentration 5.7*10e-7 in 4 min; outline: as §1
Felis catus [6] = species on record: Felis catus; test: acetylcholine antagonist effect of compound on cat blood pressure at concentration 5.7*10e-7 in 25 min; outline: as §1
Felis catus [7] = species on record: Felis catus; test: acetylcholine antagonist effect of compound on cat blood pressure at concentration 5.7*10e-7 in 6 min; outline: as §1
Felis catus [8] = species on record: Felis catus; test: acetylcholine antagonist effect of compound on cat blood pressure at concentration 5.7*10e-7 in 17 min; outline: as §1
Felis catus [9] = species on record: Felis catus; test: acetylcholine antagonist effect of compound on cat blood pressure at concentration 5.7*10e-8 in 9 min; outline: as §2
Felis catus [10] = species on record: Felis catus; test: acetylcholine antagonist effect of compound on cat blood pressure at concentration 5.7*10e-8 in 4 min; outline: as §2
Felis catus [11] = species on record: Felis catus; test: acetylcholine antagonist effect of compound on cat blood pressure at concentration 5.7*10e-7 in 13 min; outline: as §1
Felis catus [12] = species on record: Felis catus; test: acetylcholine antagonist effect of compound on cat blood pressure at concentration 5.7*10e-7 in 10 min; outline: as §1
Felis catus [13] = test: acetylcholine antagonist effect of compound on cat blood pressure at concentration 5.7*10e-8 mol/kg in 1 min; outline: as §1
Felis catus [14] = species on record: Felis catus; test: acetylcholine antagonist effect of compound on cat blood pressure at concentration 5.7*10e-7 in 21 min; outline: as §1

## C[N+]1(COC(=O)C(c2ccccc2)C2CCCC2)CCOCC1.[Cl-] (centres undefined)
Felis catus [1]
  Response: 100%
Felis catus [2]
  Response: 90%
Felis catus [3]
  Response: 0%
Felis catus [4]
  Response: 45%
Felis catus [5]
  Response: 0%
Felis catus [6]
  Response: 82%
Felis catus [7]
  Response: 0%
Felis catus [8]
  Response: 59%
Felis catus [9]
  Response: 100%
Felis catus [10]
  Response: 82%
Felis catus [11]
  Response: 50%
Felis catus [12]
  Response: 23%
Felis catus [13]
  Response: 0%
Felis catus [14]
  Response: 73%
